This is a sample that favours compounds with a hit; in the whole collection about 2% have one here.
CaV13 FRET inh: Disruptors of the CACNA1D IQ motif to Ca2+-dependent inactivation inhibitor domain association, primary screening, Förster resonance energy transfer in intact living … | HEK cells, CFP/YFP FRET ICDI-IQ, plate reader, 10 min; percent FRET-ratio fall versus neutral wells | inhibition, % at 12.3 µM | hit rate 0.098% among 340,000;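 active means mean replicate inhibition of at least 30% and at least 1% of replicates passing that level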;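 further: 0% = median of the neutral control wells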
LGR2 inh: Drosophila LGR2 receptor signaling inhibition. HEK293 LGR2, CRE-luciferase, bursicon-stimulated, 4 h. inhibition, % at 9.99 µM. hit rate 0.35% among 380,000. AID 720647;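 active means drop in luminescence signal, shown as inhibition above about 50% in the replicate tests, limit read from the data, passing the limit was not always enough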;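 further: agonist challenge used bursicon conditioned medium at about half maximal strength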
XiGFP reactiv: reactivates the inactive X chromosome in mouse fibroblasts; activation, % at 7.58 µM; XiGFP mouse fibroblasts, % GFP-positive cells imaging, 3 d; cells co-treated with 5-aza-dC sensitizer; scaled so ellipticine positive control = 100%; AID 743238; hit rate 0.055% among 360,000;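 active means mean normalized replicate activation at least 10% and every replicate at or above 10%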;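 further: 0% = median of on-plate neutral control wells and 100% = ellipticine 6 µM median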
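System: 68-5-11 XiGFP fibroblast line; Timing: 3 days compound exposure; Compound dosing: one concentration, pinned; Benchmarks: positive control ellipticine, 6 µM final; Buffer or medium: DMEM containing 5-aza-dC.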
TWEAK-Fn14 inh: blocks TWEAK-Fn14 interaction in a reporter cell assay | TWEAK-stimulated Fn14 reporter cells, luciferase luminescence, 8 h | inhibition, % at 10 µM | hit rate 2% among 360,000; in the data active means inhibition above about 50%
TROY signal inh: inhibitors of TROY-dependent NF-kB signaling; Q293 LMP1-TROYcd NF-kB luciferase reporter, 4 h; inhibition, % at 10 µM; hit rate 0.98% among 360,000; AID 1347056;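 active means compounds whose plate-normalised and pattern-corrected inhibition of the luciferase reporter signal at the single screening dose is 50% or more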
Starred values were filed as active, the others as inactive; ? = inconclusive; . = no result given; + = active, no number.

SMILES	CaV13 FRET inh	LGR2 inh	XiGFP reactiv	TWEAK-Fn14 inh	TROY signal inh
CC(C)c1c(C(=O)N/N=C/c2ccc(OCc3ccccc3)cc2)nnn1-c1nonc1N	-6	-29	0	-34	-19
Cn1cnc(CCNC(=O)C[C@H]2CC[C@@H]3[C@H](COC[C@H](O)CN3C(=O)Nc3ccc(F)cc3)O2)c1	.	-20	0	.	.
CCNC(=O)[C@H]1[C@H](CO)[C@H]2Cn3c(ccc(C4=CCCCC4)c3=O)[C@H]2N1Cc1ccccc1F	.	-4	0	.	.
C[C@@H]1CN([C@H](C)CO)S(=O)(=O)c2ccc(-c3ccccc3)cc2O[C@@H]1CN(C)C(=O)c1ccc2c(c1)OCO2	.	2	0	.	.
C[C@H]1CN(C)C(=O)c2cccc(NS(C)(=O)=O)c2O[C@H]1CN(C)C	.	.	0	.	.
CCOC(=O)N1CCN(CC(=O)Nc2c(C(=O)OC)[nH]c3ccccc23)CC1	.	-2	.	9	-4
NC(=O)COC(=O)CCCSc1nc2ccccc2s1	9	4	0	54*	44
O=c1c2ccccc2n(CC(O)CN2CCCCC2)c2ccccc12 (configuration not stated)	+	-1	0	39	-12
Cc1noc(C)c1S(=O)(=O)Nc1ccc2c(c1)CC(=O)N([C@H](C)CO)C[C@H](C)[C@H](CN(C)C)O2	.	7	0	.	.
COc1cccc(NC(=O)Nc2nc(SC(C)(C)C)ns2)c1	6	11	0	77*	41
CCS(=O)(=O)Nc1ccc(-c2nc3cccnc3s2)cc1	-5	27	0	69*	44
COCC#Cc1ccc2c(c1)O[C@@H](CN(C)S(=O)(=O)c1ccc(C)cc1)[C@@H](C)CN([C@H](C)CO)S2(=O)=O	.	0	-1	.	.
O=[N+]([O-])c1ccc(/C=N/N=C/c2ccc([N+](=O)[O-])o2)o1	-2	82*	2	84*	-61
O=C(Nc1ccc(C(F)(F)F)cc1)N[C@H]1CC[C@@H](CC(=O)N2CCCCC2)O[C@H]1CO	.	4	0	.	.
CCc1cc(SC#N)cc(C)c1NC(=O)CCl	-4	.	3	26	9
COc1ccc(C(=O)O/N=C(\C)c2ccccc2)cc1	.	.	.	-7	69*
Nc1nonc1-n1nnc(C(=O)N/N=C/c2cccc(Cl)c2)c1-c1cccs1	-2	3	0	51*	6
CC(C)NC(=O)N(C)C[C@@H]1OCCCC[C@@H](C)Oc2ccc(NC(=O)CCC(F)(F)F)cc2C(=O)N([C@@H](C)CO)C[C@@H]1C	.	-4	0	.	.
O=C(O)c1ccc(N/N=C/c2ccc(OC(=O)c3ccccc3Cl)cc2)cc1	-3	58*	0	96*	55*
COc1ccc(NC(=O)N(C)C[C@@H]2Oc3c(NC(=O)C4CC4)cccc3C(=O)N([C@@H](C)CO)C[C@H]2C)cc1	.	7	-1	.	.
C[C@@H]1CN([C@H](C)CO)C(=O)c2ccccc2-c2ccccc2CO[C@H]1CN(C)S(=O)(=O)c1cccs1	.	-10	0	.	.
CCOC(=O)CSc1nc2cccnc2n1-c1ccc(F)cc1	-5	.	.	6	61*
O=C(c1ccc(Cl)cc1)c1cnc(-c2ccc(Cl)cc2)s1	-6	.	.	-14	-53
CC(C)Cc1nc2sc3c(NCc4ccco4)ncnc3c2c2c1COC(C)(C)C2	.	.	.	52*	24
O=[N+]([O-])c1ccc(O)c(/C=N/NC(=S)Nc2ccc(Cl)cc2Cl)c1	-3	-2	0	71*	33
SMILES	CaV13 FRET inh	LGR2 inh	XiGFP reactiv	TWEAK-Fn14 inh	TROY signal inh
O=C(c1ccccc1)c1ccc(O)cc1O	-6	2	0	2	-6
O=C(CNS(=O)(=O)Cc1ccccc1)NCc1ccccc1	-4	28	0	14	-5
Cc1ccc(S(=O)(=O)CCC(=O)OCC(=O)NC(=O)c2ccccc2)cc1	-6	3	0	9	-7
Cc1ccnc(NC(=O)Nc2cccc(F)c2)n1	2	-41	0	13	-60
Cc1noc(C)c1NC(=O)Nc1ccc2c(c1)CC(=O)N([C@H](C)CO)C[C@@H](C)[C@@H](CN(C)C(=O)Nc1ccccc1)O2	.	7	0	.	.
C[n+]1c2n(c3ccccc31)N=C(c1ccc(-c3ccccc3)cc1)CS2	2	-24	0	54*	20
COc1ccc(-c2nc3ccccc3[nH]2)cc1	-9	12	.	66*	36
COc1ccccc1/C=N\Nc1ccccc1[N+](=O)[O-]	-22	-59	0	-13	-40
N#CCCn1cc(/C=N/NC(N)=S)c(-c2ccc(-c3ccccc3)cc2)n1	-12	?	0	51*	13
O=S(=O)(C/C(=C/CO)S(=O)(=O)c1ccccc1)c1ccccc1	-5	.	.	66*	33
CC(=O)C(Cc1ccccc1)NC(=O)CCl (configuration not stated)	0	2	0	8	-24
COc1cccc(CNC(=O)C[C@@H]2C=C[C@H](NC(=O)C3CCC3)[C@H](CO)O2)c1	.	-7	0	.	.
C[C@@H]1CCCCO[C@H](CN(C)C(=O)c2ccccc2)[C@H](C)CN([C@H](C)CO)C(=O)c2cc(NS(C)(=O)=O)ccc2O1	.	-11	-1	.	.
COC(C(=O)C(O)C(C)O)C1Cc2cc3cc(OC4CC(OC5CC(O)C(O)C(C)O5)C(O)C(C)O4)c(C)c(O)c3c(O)c2C(=O)C1OC1CC(OC2CC(OC3CC(O)C(OC)C(C)O3)C(O)C(C)O2)C(O)C(C)O1 (configuration not stated)	-23	5	0	85*	8
CO[C@H]1CN(C)C(=O)c2ccc(NC(=O)c3ccccc3F)cc2OC[C@@H](C)N(CC2CC2)C[C@H]1C	.	-6	0	.	.
CS(=O)(=O)c1ncc(Cl)c(C(=O)Nc2ccc(OC(F)F)cc2)n1	.	4	.	70*	57*
O=C(Nc1ccc(CN2CCOCC2)cc1)c1ccc(-c2cc(Cl)ccc2Cl)o1	-5	.	.	76*	51*
O=C(NC(=S)N1CCN(c2nc(-c3ccccc3)cs2)CC1)c1cncc(Br)c1	+	-8	0	-5	1
Cc1c(C(=O)Nc2ccccc2)cnn1-c1ccccc1	3	-73	0	-6	-19
COc1ccc(NC(=O)N(C)C[C@H]2OCc3ccccc3-c3ccccc3C(=O)N([C@@H](C)CO)C[C@H]2C)cc1	.	-21	0	.	.
O=C([C@H]1[C@H](CO)[C@H]2Cn3c(ccc(C4=CCCCC4)c3=O)[C@@H]1N2Cc1nccs1)N1CCCCC1	.	1	0	.	.
CCOC(=O)CSc1n[nH]c(NC(=O)c2ccc(F)cc2)n1	.	.	.	50*	5

From PubChem
